Assay results: ChEMBL document CHEMBL1137702, “Identification of hydrolytically stable and selective P2Y(1) receptor agonists” (Eur J Med Chem, 2009)
Activity calls are given as the source filed them.

Columns and labels:
[1] = molecular target: T1, Ectonucleotide pyrophosphatase/phosphodiesterase family member 1 (Homo sapiens) (UniProt P22413); assay: Inhibition of human NPP1 expressed in human 293T cells; assay type: cell-based
T1 sequence (whole entry): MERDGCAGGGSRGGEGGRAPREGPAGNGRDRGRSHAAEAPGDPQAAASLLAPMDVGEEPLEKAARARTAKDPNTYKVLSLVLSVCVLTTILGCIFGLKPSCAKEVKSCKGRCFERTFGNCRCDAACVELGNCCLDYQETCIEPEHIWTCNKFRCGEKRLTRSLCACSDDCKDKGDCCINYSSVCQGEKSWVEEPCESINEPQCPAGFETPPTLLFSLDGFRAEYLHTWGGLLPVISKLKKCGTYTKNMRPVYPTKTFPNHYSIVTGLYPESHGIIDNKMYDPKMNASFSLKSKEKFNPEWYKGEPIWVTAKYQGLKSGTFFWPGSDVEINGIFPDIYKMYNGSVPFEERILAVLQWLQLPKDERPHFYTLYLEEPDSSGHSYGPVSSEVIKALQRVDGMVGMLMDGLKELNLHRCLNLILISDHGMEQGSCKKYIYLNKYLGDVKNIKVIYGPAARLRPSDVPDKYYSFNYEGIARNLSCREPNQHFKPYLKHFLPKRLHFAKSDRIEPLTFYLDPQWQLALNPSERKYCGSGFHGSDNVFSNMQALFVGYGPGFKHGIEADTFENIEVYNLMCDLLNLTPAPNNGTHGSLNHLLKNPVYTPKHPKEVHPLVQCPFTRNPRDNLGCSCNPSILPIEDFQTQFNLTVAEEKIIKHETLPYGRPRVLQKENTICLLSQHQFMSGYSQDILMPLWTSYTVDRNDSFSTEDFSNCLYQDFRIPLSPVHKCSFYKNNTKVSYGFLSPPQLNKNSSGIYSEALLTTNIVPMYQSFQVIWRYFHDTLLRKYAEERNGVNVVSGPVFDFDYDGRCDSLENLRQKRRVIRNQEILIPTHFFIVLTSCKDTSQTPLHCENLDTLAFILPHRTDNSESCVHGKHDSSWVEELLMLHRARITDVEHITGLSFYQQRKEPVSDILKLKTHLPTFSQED

[2] = molecular target: P2Y purinoceptor 2 (Homo sapiens, UniProt P41231); assay: Agonist activity at human P2Y2 receptor expressed in human 1321N1 cells assessed as increase in intracellular calcium concentration by dual-excitation spectrofluorimetric analysis; assay type: functional, cell-based
In short: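 1321N1 astrocytoma cells stably expressing the receptor (turkey P2Y1, human P2Y2, human P2Y4, rat P2Y6) were grown with G-418 selection. Fura-2-loaded cell suspensions were exposed at 37 °C in 10 mM HEPES-buffered saline pH 7.4 with 1 mM CaCl2 and 1 mM MgCl2. Peak [Ca2+]i rise was measured over a range of concentrations to derive EC50.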

[3] = molecular target: P2Y purinoceptor 6 (Rattus norvegicus) (UniProt Q63371); assay: Antagonist activity at rat P2Y6 receptor expressed in human 1321N1 cells assessed as inhibition of UDP-induced increase in intracellular calcium concentration by dual-excitation spectrofluorimetric analysis; assay type: functional, cell-based
In short: (§1)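 Fura-2-loaded suspensions of stably transfected 1321N1 cells were assayed at 37 °C in HEPES-buffered saline pH 7.4 with 1 mM Ca2+ and Mg2+. […] [Ca2+]i was read by dual-excitation spectrofluorometry.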

[4] = molecular target: T2, Ectonucleoside triphosphate diphosphohydrolase 3 (Homo sapiens) (UniProt O75355); assay: Inhibition of human NTPDase 3 expressed in human 293T cells; assay type: cell-based
T2 sequence (whole entry): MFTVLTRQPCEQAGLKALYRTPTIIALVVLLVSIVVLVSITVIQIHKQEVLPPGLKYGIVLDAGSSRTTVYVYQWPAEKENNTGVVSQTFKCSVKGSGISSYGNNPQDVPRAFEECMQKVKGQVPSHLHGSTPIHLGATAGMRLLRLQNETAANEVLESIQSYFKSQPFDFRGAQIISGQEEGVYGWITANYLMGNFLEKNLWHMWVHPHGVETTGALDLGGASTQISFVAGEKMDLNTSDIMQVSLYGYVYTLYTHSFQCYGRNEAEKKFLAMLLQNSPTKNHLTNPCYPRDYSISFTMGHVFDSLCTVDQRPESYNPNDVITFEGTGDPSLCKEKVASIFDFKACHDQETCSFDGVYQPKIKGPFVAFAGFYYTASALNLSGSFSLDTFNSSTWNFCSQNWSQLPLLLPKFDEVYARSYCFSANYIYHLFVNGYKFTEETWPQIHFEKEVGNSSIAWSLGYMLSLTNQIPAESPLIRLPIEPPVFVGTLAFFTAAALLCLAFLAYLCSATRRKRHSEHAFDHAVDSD

[5] = molecular target: T3, Ectonucleotide pyrophosphatase/phosphodiesterase family member 3 (Homo sapiens) (UniProt O14638); assay: Inhibition of human NPP3 expressed in human 293T cells; assay type: cell-based
T3 sequence (whole entry): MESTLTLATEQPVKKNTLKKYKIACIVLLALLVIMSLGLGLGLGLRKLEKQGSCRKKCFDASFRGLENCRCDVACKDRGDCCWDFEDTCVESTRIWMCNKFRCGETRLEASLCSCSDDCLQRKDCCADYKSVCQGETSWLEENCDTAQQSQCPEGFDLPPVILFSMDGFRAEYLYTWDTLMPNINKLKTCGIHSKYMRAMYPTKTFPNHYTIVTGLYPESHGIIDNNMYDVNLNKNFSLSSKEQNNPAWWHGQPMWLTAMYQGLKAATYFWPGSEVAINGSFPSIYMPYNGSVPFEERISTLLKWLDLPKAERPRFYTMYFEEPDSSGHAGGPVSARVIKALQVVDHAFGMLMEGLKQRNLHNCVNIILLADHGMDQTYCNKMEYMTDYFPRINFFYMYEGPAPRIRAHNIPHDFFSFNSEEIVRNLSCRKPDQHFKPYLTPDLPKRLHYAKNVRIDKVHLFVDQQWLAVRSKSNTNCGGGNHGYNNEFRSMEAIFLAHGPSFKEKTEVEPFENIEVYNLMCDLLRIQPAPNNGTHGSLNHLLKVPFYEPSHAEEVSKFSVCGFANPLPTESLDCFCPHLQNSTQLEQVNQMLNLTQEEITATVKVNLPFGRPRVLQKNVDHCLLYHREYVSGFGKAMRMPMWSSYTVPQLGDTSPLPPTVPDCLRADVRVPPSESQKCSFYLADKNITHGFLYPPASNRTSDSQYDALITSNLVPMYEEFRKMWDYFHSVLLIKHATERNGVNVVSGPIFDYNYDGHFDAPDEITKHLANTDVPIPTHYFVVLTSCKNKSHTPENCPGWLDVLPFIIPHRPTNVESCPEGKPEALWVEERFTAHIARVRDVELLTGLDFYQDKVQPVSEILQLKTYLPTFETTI

[6] = molecular target: P2Y purinoceptor 1 (Meleagris gallopavo) (UniProt P49652); assay: Antagonist activity at turkey P2Y1 receptor expressed in human 1321N1 cells assessed as inhibition of 2-MeS-ADP-induced increase in intracellular calcium concentration by dual-excitation spectrofluorimetric analysis; assay type: functional, cell-based; in short: as §1

Measured: Activity

P2Y purinoceptor 6 (Rattus norvegicus), sequence (Q63371 whole entry): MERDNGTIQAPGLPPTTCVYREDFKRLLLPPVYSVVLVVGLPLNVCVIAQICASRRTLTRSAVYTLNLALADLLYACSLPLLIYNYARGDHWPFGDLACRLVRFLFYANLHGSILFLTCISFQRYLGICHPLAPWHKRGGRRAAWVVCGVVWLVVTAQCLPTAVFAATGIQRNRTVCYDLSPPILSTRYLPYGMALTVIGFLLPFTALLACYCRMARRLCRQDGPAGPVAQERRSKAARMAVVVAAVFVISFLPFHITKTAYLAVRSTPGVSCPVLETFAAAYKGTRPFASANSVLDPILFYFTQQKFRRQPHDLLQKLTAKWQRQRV
P2Y purinoceptor 1 (Meleagris gallopavo), sequence (P49652 whole entry): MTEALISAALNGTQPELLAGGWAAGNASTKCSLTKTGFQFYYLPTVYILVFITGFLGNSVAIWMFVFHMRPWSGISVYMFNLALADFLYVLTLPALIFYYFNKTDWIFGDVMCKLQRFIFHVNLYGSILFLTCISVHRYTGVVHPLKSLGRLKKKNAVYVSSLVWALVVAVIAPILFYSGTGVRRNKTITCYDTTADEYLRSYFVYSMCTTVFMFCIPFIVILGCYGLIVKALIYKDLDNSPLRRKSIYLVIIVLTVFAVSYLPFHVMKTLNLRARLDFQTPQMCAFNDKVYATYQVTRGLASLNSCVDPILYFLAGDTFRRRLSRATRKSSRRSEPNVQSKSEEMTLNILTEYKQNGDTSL
P2Y purinoceptor 2, sequence (P41231 whole entry): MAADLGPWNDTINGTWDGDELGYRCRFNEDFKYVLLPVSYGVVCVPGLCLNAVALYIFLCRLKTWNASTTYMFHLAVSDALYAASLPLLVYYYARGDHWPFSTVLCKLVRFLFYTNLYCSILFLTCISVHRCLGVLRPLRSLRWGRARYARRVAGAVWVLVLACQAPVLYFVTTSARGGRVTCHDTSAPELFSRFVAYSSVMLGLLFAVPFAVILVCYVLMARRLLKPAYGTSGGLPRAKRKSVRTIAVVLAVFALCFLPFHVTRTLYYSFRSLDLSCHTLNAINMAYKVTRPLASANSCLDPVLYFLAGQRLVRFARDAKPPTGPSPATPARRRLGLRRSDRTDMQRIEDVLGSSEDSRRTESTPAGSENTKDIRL

CSc1nc(N)c2ncn([C@@H]3O[C@H](COP(=O)(O)OP(=O)(O)CP(=O)(O)O)[C@@H](O)[C@H]3O)c2n1
inactive: all assays above

BP(=O)(OC[C@H]1O[C@@H](n2cnc3c(N)ncnc32)[C@H](O)[C@@H]1O)OP(=O)(O)CP(=O)(O)O (some centres undefined)
not listed: [6]
inactive: all other assays above

BP(=O)(OC[C@H]1O[C@@H](n2cnc3c(N)nc(SC)nc32)[C@H](O)[C@@H]1O)OP(=O)(O)CP(=O)(O)O (single isomer, unassigned; diastereomer A)
inactive: all assays above

BP(=O)(OC[C@H]1O[C@@H](n2cnc3c(N)nc(SC)nc32)[C@H](O)[C@@H]1O)OP(=O)(O)CP(=O)(O)O (single isomer, unassigned; diastereomer B)
inactive: all assays above

BP(=O)(OC[C@H]1O[C@@H](n2cnc3c(N)ncnc32)[C@H](O)[C@@H]1O)OP(=O)(O)CP(=O)(O)O (single isomer, unassigned; diastereomer B)
inactive: all assays above
